The text below walks through data of ChEMBL document CHEMBL1132219, “Synthesis of novel phenserine-based-selective inhibitors of butyrylcholinesterase for Alzheimer's disease” (J Med Chem, 1999).

For assay [1], the target named is T1, Cholinesterases; ACHE & BCHE (Homo sapiens) (UniProt P06276+P22303). Kind of assay: BChE selectivity = IC50(AChE) / IC50(BChE). Format: protein assay.
The target of a further assay is Acetylcholinesterase (Homo sapiens, UniProt P22303). Kind of assay: Ability to inhibit acetylcholinesterase (AChE), freshly prepared from human erythrocytes. The gist of the method:
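AChE from freshly collected blood: erythrocytes washed five times in isotonic saline, lysed in 9 volumes of 0.1 M Na3PO4 pH 7.4 with 0.5% Triton-X, diluted to final 1:200. Compounds preincubated with enzyme 30 min at room temperature, then with substrate and DTNB 25 min at 37 °C, pH 8.0. Final range 0.3 nM–[…] in half-log steps. IC50 from logit-activity versus log concentration. Four runs.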

In a further assay the target is Cholinesterase (Homo sapiens, UniProt P06276). In words: Ability to inhibit butyrylcholinesterase (BChE), freshly prepared from human plasma. Format: cell-free.
Chain of Cholinesterase (P06276 whole entry): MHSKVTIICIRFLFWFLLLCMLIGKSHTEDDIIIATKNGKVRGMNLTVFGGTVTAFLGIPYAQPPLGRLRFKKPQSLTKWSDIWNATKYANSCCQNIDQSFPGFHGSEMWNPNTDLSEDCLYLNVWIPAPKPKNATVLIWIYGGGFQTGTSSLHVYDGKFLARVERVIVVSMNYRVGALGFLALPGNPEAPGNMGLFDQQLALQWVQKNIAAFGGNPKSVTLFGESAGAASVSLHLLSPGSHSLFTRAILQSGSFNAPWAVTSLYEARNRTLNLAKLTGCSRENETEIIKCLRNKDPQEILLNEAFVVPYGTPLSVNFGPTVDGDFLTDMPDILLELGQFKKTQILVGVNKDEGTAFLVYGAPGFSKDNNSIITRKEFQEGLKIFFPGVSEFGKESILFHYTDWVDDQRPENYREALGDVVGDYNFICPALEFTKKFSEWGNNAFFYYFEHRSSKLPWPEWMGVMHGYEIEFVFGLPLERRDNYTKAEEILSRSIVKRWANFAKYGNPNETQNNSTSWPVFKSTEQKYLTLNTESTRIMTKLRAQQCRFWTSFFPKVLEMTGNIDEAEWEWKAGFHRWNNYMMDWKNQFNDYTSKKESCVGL
Assay [2] has as its target T1, Cholinesterases; ACHE & BCHE (Homo sapiens). In words: AChE selectivity = IC50(BChE) / IC50(AChE). The assay is classed as protein assay.

Bounds are passed on as bounds.

Chain of Acetylcholinesterase (P22303 whole entry): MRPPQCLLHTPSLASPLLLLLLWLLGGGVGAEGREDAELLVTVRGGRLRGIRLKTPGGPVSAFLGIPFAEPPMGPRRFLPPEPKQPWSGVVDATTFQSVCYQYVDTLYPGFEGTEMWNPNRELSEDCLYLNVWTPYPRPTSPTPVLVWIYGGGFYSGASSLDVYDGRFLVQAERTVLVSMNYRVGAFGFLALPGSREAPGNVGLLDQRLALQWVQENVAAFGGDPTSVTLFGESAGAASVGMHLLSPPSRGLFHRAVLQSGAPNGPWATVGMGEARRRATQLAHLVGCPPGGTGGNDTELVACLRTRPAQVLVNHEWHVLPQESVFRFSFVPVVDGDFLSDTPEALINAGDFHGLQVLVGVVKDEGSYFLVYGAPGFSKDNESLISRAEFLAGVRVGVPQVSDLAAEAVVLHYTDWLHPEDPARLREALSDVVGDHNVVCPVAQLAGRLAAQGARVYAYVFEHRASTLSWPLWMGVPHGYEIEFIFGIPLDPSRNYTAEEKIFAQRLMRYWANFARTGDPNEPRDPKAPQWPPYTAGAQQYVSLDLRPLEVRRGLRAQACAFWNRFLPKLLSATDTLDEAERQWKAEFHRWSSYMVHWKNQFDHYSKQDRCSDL
T1 sequence (P06276 whole entry, looked up): as the sequence (P06276 whole entry) above
T1 sequence (P22303 whole entry, looked up): as the sequence (P22303 whole entry) above

Regarding `CC(C)c1ccc(NC(=O)Oc2ccc3c(c2)[C@]2(C)CCN(C)C2N3Cc2ccccc2)cc1` (some centres not stated), in assay [1], the Selectivity was 152. Moreover, the IC50 at Acetylcholinesterase came out at 13000 nM; on Cholinesterase, 85 nM.

`Cc1ccccc1NC(=O)Oc1ccc2c(c1)[C@]1(C)CCN(C)C1N2` (some centres not stated): the IC50 against Acetylcholinesterase is 40 nM; against Cholinesterase, 1430 nM. In assay [2], this molecule returned a Selectivity of 36.

Take `Cc1ccccc1NC(=O)Oc1ccc2c(c1)[C@]1(C)CCN(C)C1N2Cc1ccccc1` (some centres not stated): the IC50 at Acetylcholinesterase worked out at 100 nM; on Cholinesterase, 600 nM. The molecule further displayed a Selectivity in assay [2] of 6.

On to `Cc1ccccc1NC(=O)Oc1ccc2c(c1)[C@]1(C)CCNC1N2` (some centres not stated), for which the IC50 was 285 nM against Acetylcholinesterase and 396 nM on Cholinesterase. The same molecule registered a Selectivity in assay [2] of 1.

Molecule `Cc1ccccc1NC(=O)Oc1ccc2c(c1)[C@]1(C)CCN(Cc3ccccc3)C1N2Cc1ccccc1` (some centres not stated) displayed a Selectivity in assay [1] of 3. For the same molecule, the IC50 was 1760 nM at Acetylcholinesterase and 641 nM against Cholinesterase.

With `Cc1ccccc1NC(=O)Oc1ccc2c(c1)[C@]1(C)CCNC1N2C` (some centres not stated), the results for the IC50 at Acetylcholinesterase and at Cholinesterase were 17 nM and 2170 nM, respectively. This molecule came in with a Selectivity in assay [2] of 127.

As for `Cc1ccccc1NC(=O)Oc1ccc2c(c1)[C@]1(C)CCN(CCc3ccccc3)C1N2C` (some centres not stated), the figures for the IC50 at Acetylcholinesterase and on Cholinesterase were 550 nM and 1790 nM, respectively. Moreover, the Selectivity in assay [2] came out at 3.

`CC(C)c1ccc(NC(=O)Oc2ccc3c(c2)[C@]2(C)CCNC2N3)cc1` (some centres not stated) had a Selectivity in assay [1] of 110. Moreover, the results for the IC50 on Acetylcholinesterase and against Cholinesterase were 110 nM and 1 nM, respectively.

In the case of `CC(C)c1ccc(NC(=O)Oc2ccc3c(c2)[C@]2(C)CCN(C)C2N3)cc1` (some centres not stated), the Selectivity in assay [1] was 26. For the same molecule, the IC50 against Acetylcholinesterase was 2020 nM; at Cholinesterase, 78 nM.

`Cc1ccccc1NC(=O)Oc1ccc2c(c1)[C@]1(C)CCN(C)C1N2C` (some centres not stated) displayed an IC50 at Acetylcholinesterase of 10.3 nM.

On to `CC(C)c1ccc(NC(=O)Oc2ccc3c(c2)[C@]2(C)CCN(CCc4ccccc4)C2N3C)cc1` (some centres not stated), for which the concentration for half-maximal inhibition (IC50) against Acetylcholinesterase was over 30000 nM; at Cholinesterase it was 6 nM.

Consider `CN1CC[C@@]2(C)c3cc(OC(=O)Nc4ccccc4)ccc3N(C)C12` (some centres not stated), for which, in assay [2], the Selectivity was 65.

Molecule `CC(C)c1ccc(NC(=O)Oc2ccc3c(c2)[C@]2(C)CCNC2N3C)cc1` (some centres not stated) displayed a Selectivity in assay [1] of 39. Besides, the IC50 on Acetylcholinesterase is 324 nM; at Cholinesterase it was 8.3 nM.

Consider `CC(C)c1ccc(NC(=O)Oc2ccc3c(c2)[C@]2(C)CCN(Cc4ccccc4)C2N3Cc2ccccc2)cc1` (some centres not stated), for which the Selectivity in assay [1] is over 227. Further, the IC50 against Acetylcholinesterase is over 30000 nM; at Cholinesterase, 132 nM.
